Laboratory results reported in ChEMBL document CHEMBL3120060, “Synthesis, in vitro anticancer evaluation and in silico studies of novel imidazo[2,1-b]thiazole derivatives bearing pyrazole moieties” (2014).

Key:
Format in all cases: functional
SF-539 = assay: Cytotoxicity against human SF539 cells assessed as cell growth at 10 uM after 48 hrs by SRB assay; conditions: SF-539, 48 h, read-out: Activity
How it was run: (§1)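 NCI-60 single-dose screen. Cell lines grown in RPMI 1640 with 5% FBS and 2 mM L-glutamine, plated at 5000–40,000 cells/well according to doubling time, then preincubated 24 h at 37 °C in 5% CO2. Compounds dissolved in DMSO, tested at 10^-5 M for 48 h. Adherent cells fixed with cold TCA (10% final) and stained with 0.4% SRB in 1% acetic acid. Growth expressed as percent of untreated control.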

SF-295 = assay: Cytotoxicity against human SF295 cells assessed as cell growth at 10 uM after 48 hrs by SRB assay; conditions: SF-295, 48 h, read-out: Activity; how it was run: as §1
SF-268 = assay: Cytotoxicity against human SF268 cells assessed as cell growth at 10 uM after 48 hrs by SRB assay; conditions: SF-268, 48 h, read-out: Activity; how it was run: as §1
SW-620 = assay: Cytotoxicity against human SW620 cells assessed as cell growth at 10 uM after 48 hrs by SRB assay; conditions: SW-620, 48 h, read-out: Activity
How it was run: (§2)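 NCI-60 single-dose screen at 10^-5 M. Adherent lines are grown in RPMI 1640 with 5% FBS and 2 mM L-glutamine, seeded at 5000–40,000 cells/well by doubling time, and preincubated 24 h at 37 °C in 5% CO2. Drug is added from DMSO stock diluted in medium, then 48 h. Cells are fixed in cold TCA (final 10%) for 60 min and stained with 0.4% SRB in 1% acetic acid. Growth is expressed as % of untreated control using time-zero plates.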

KM12 = assay: Cytotoxicity against human KM12 cells assessed as cell growth at 10 uM after 48 hrs by SRB assay; conditions: KM12, 48 h, read-out: Activity; how it was run: as §1
HCT-116 = assay: Cytotoxicity against human HCT116 cells assessed as cell growth at 10 uM after 48 hrs by SRB assay; conditions: HCT-116, 48 h, read-out: Activity; how it was run: as §1
HCC 2998 = assay: Cytotoxicity against human HCC2998 cells assessed as cell growth at 10 uM after 48 hrs by SRB assay; conditions: HCC 2998, 48 h, read-out: Activity; how it was run: as §1
COLO 205 = assay: Cytotoxicity against human COLO205 cells assessed as cell growth at 10 uM after 48 hrs by SRB assay; conditions: COLO 205, 48 h, read-out: Activity; how it was run: as §1
NCI-H522 = assay: Cytotoxicity against human NCI-H522 cells assessed as cell growth at 10 uM after 48 hrs by SRB assay; conditions: NCI-H522, 48 h, read-out: Activity; how it was run: as §1
NCI-H460 = assay: Cytotoxicity against human NCI-H460 cells assessed as cell growth at 10 uM after 48 hrs by SRB assay; conditions: NCI-H460, 48 h, read-out: Activity; how it was run: as §1
NCI-H322M = assay: Cytotoxicity against human NCI-H322M cells assessed as cell growth at 10 uM after 48 hrs by SRB assay; conditions: read-out: Activity; how it was run: as §1
NCI-H226 = assay: Cytotoxicity against human NCI-H226 cells assessed as cell growth at 10 uM after 48 hrs by SRB assay; conditions: NCI-H226, 48 h, read-out: Activity; how it was run: as §1
HOP-92 = assay: Cytotoxicity against human HOP92 cells assessed as cell growth at 10 uM after 48 hrs by SRB assay; conditions: HOP-92, 48 h, read-out: Activity; how it was run: as §1
A549 = assay: Cytotoxicity against human A549 cells assessed as cell growth at 10 uM after 48 hrs by SRB assay; conditions: A549, 48 h, read-out: Activity; how it was run: as §1
RPMI-8226 = assay: Cytotoxicity against human RPMI8226 cells assessed as cell growth at 10 uM after 48 hrs by SRB assay; conditions: RPMI-8226, 48 h, read-out: Activity; how it was run: as §1
MOLT-4 = assay: Cytotoxicity against human MOLT4 cells assessed as cell growth at 10 uM after 48 hrs by SRB assay; conditions: MOLT-4, 48 h, read-out: Activity; how it was run: as §1
CCRF-CEM = assay: Cytotoxicity against human CCRF-CEM cells assessed as cell growth at 10 uM after 48 hrs by SRB assay; conditions: read-out: Activity; how it was run: as §1
T47D = assay: Cytotoxicity against human T47D cells assessed as cell growth at 10 uM after 48 hrs by SRB assay; conditions: read-out: Activity; how it was run: as §2
DU-145 = assay: Cytotoxicity against human DU145 cells assessed as cell growth at 10 uM after 48 hrs by SRB assay; conditions: DU-145, 48 h, read-out: Activity; how it was run: as §1
PC-3 = assay: Cytotoxicity against human PC3 cells assessed as cell growth at 10 uM after 48 hrs by SRB assay; conditions: PC-3, 48 h, read-out: Activity; how it was run: as §1
TK-10 = assay: Cytotoxicity against human TK10 cells assessed as cell growth at 10 uM after 48 hrs by SRB assay; conditions: TK-10, 48 h, read-out: Activity; how it was run: as §2
SN12C = assay: Cytotoxicity against human SN12C cells assessed as cell growth at 10 uM after 48 hrs by SRB assay; conditions: read-out: Activity; how it was run: as §1
CAKI-1 = assay: Cytotoxicity against human CAKI-1 cells assessed as cell growth at 10 uM after 48 hrs by SRB assay; conditions: CAKI-1, 48 h, read-out: Activity; how it was run: as §1
SK-OV-3 = assay: Cytotoxicity against human SKOV3 cells assessed as cell growth at 10 uM after 48 hrs by SRB assay; conditions: SK-OV-3, 48 h, read-out: Activity; how it was run: as §1
[1] = Cytotoxicity against human NCI-ADR-RES cells assessed as cell growth at 10 uM after 48 hrs by SRB assay; conditions: read-out: Activity; how it was run: as §1
OVCAR-8 = assay: Cytotoxicity against human OVCAR8 cells assessed as cell growth at 10 uM after 48 hrs by SRB assay; conditions: OVCAR-8, 48 h, read-out: Activity; how it was run: as §1
[2] = Cytotoxicity against human OVCAR5 cells assessed as cell growth at 10 uM after 48 hrs by SRB assay; conditions: OVCAR-5, 48 h, read-out: Activity; how it was run: as §1
[3] = Cytotoxicity against human OVCAR4 cells assessed as cell growth at 10 uM after 48 hrs by SRB assay; conditions: OVCAR-4, 48 h, read-out: Activity; how it was run: as §1
SK-MEL-28 = assay: Cytotoxicity against human SK-MEL-28 cells assessed as cell growth at 10 uM after 48 hrs by SRB assay; conditions: SK-MEL-28, 48 h, read-out: Activity; how it was run: as §1
MDA-MB-435 = assay: Cytotoxicity against human MDA-MB-435 cells assessed as cell growth at 10 uM after 48 hrs by SRB assay; conditions: MDA-MB-435, 48 h, read-out: Activity; how it was run: as §1
Malme-3M = assay: Cytotoxicity against human MALME-3M cells assessed as cell growth at 10 uM after 48 hrs by SRB assay; conditions: read-out: Activity; how it was run: as §1
LOX IMVI = assay: Cytotoxicity against human LOXIMVI cells assessed as cell growth at 10 uM after 48 hrs by SRB assay; conditions: read-out: Activity; how it was run: as §1
SNB-75 = assay: Cytotoxicity against human SNB75 cells assessed as cell growth at 10 uM after 48 hrs by SRB assay; conditions: SNB-75, 48 h, read-out: Activity; how it was run: as §1

| Compound | growth at 10 µM (SF-539) [%] | growth at 10 µM (SF-295) [%] | growth at 10 µM (SF-268) [%] | growth at 10 µM (SW-620) [%] | growth at 10 µM (KM12) [%] | growth at 10 µM (HCT-116) [%] | growth at 10 µM (HCC 2998) [%] | growth at 10 µM (COLO 205) [%] | growth at 10 µM (NCI-H522) [%] | growth at 10 µM (NCI-H460) [%] | growth at 10 µM (NCI-H322M) [%] | growth at 10 µM (NCI-H226) [%] | growth at 10 µM (HOP-92) [%] | growth at 10 µM (A549) [%] | growth at 10 µM (RPMI-8226) [%] | growth at 10 µM (MOLT-4) [%] | growth at 10 µM (CCRF-CEM) [%] | growth at 10 µM (T47D) [%] | growth at 10 µM (DU-145) [%] | growth at 10 µM (PC-3) [%] | also measured |
| --- | --- | --- | --- | --- | --- | --- | --- | --- | --- | --- | --- | --- | --- | --- | --- | --- | --- | --- | --- | --- | --- |
| Cc1cc(C)n(-c2cn3c(-c4ccccc4)csc3n2)n1 | 94 | 77.5 | 98.4 | 102 | 104 | 101 | 105 | 106 | 88.4 | 104 | 91.1 | 88.3 | 86 | 99 | 93 | 93.9 | 95.4 | 87.2 | 105 | 88.7 | growth at 10 µM (TK-10): 124%; growth at 10 µM (SN12C): 96.5%; growth at 10 µM (CAKI-1): 77.4%; growth at 10 µM (SK-OV-3): 89.9%; growth at 10 µM [1]: 95.5%; growth at 10 µM (OVCAR-8): 95.9%; growth at 10 µM [2]: 95.4%; growth at 10 µM [3]: 93%; growth at 10 µM (SK-MEL-28): 102%; growth at 10 µM (MDA-MB-435): 96.9%; growth at 10 µM (Malme-3M): 94.1%; growth at 10 µM (LOX IMVI): 91.9%; growth at 10 µM (SNB-75): 64.1% |
| O=C1CN2C(c3ccc(Cl)cc3)=CSC2=N1 | 94.8 | 80 | 100 | 101 | 100 | 97.1 | 101 | 108 | 87.5 | 106 | 93.8 | 110 | 111 | 92.5 | 89.2 | 79.1 | 91.5 | 92.1 | 102 | 101 | growth at 10 µM (TK-10): 79.9%; growth at 10 µM (SN12C): 94.9%; growth at 10 µM (CAKI-1): 81.3%; growth at 10 µM (SK-OV-3): 98.2%; growth at 10 µM [1]: 102%; growth at 10 µM (OVCAR-8): 96%; growth at 10 µM [2]: 97%; growth at 10 µM [3]: 90.3%; growth at 10 µM (SK-MEL-28): 95.7%; growth at 10 µM (MDA-MB-435): 87.8%; growth at 10 µM (Malme-3M): 99.3%; growth at 10 µM (LOX IMVI): 98.9%; growth at 10 µM (SNB-75): 75.8% |
| Cc1ccc(-c2csc3nc(-n4nc(C)cc4C)cn23)cc1 | 109 | 88.5 | 112 | 106 | 108 | 97 | 107 | 106 | 91.8 | 102 | 96.4 | 94.8 | 78 | 98.6 | 90.3 | 98.4 | 96 | 98.2 | 116 | 84.7 | growth at 10 µM (TK-10): 141%; growth at 10 µM (SN12C): 98.1%; growth at 10 µM (CAKI-1): 83.5%; growth at 10 µM (SK-OV-3): 101%; growth at 10 µM [1]: 98.5%; growth at 10 µM (OVCAR-8): 96%; growth at 10 µM [2]: 113%; growth at 10 µM [3]: 97.8%; growth at 10 µM (SK-MEL-28): 94.8%; growth at 10 µM (MDA-MB-435): 94.6%; growth at 10 µM (Malme-3M): 114%; growth at 10 µM (LOX IMVI): 92.8%; growth at 10 µM (SNB-75): 85.9% |
| O=C1CC(=O)N(c2cn3c(-c4ccc(Cl)cc4)csc3n2)N1 | 101 | 84.4 | 105 | 104 | 106 | 93.2 | 102 | 101 | 74.1 | 104 | 83.3 | 103 | 99.4 | 88.9 | 85 | 79 | 89.5 | 87.3 | 105 | 90 | growth at 10 µM (TK-10): 95%; growth at 10 µM (SN12C): 88.4%; growth at 10 µM (CAKI-1): 78.9%; growth at 10 µM (SK-OV-3): 103%; growth at 10 µM [1]: 99.3%; growth at 10 µM (OVCAR-8): 101%; growth at 10 µM [2]: 115%; growth at 10 µM [3]: 87.4%; growth at 10 µM (SK-MEL-28): 95.7%; growth at 10 µM (MDA-MB-435): 93.7%; growth at 10 µM (Malme-3M): 97.1%; growth at 10 µM (LOX IMVI): 96.5%; growth at 10 µM (SNB-75): 74.2% |
